Series [1] is described as follows: Metal chelating activity assessed as Al3+-compound complex formation after 1 hr by LC-HRMS analysis. In short, it runs like this:
(§1)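 500 μg of ligand was dissolved in 1 mL PBS (pH 7.5) and stirred with excess (15 mg) AlCl3, AuCl3 or VCl3 at room temperature for 1 h. Samples went through C18 SPE with a water wash and MeOH elution, were dried, and were redissolved at 500 μg mL−1 in MeOH. Complexes were detected by C18 LC-HRMS using a water/acetonitrile 0.1% formic acid gradient.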

In a further series the test system is Proteus vulgaris. Description: Antimicrobial activity against Proteus vulgaris ATCC 12454 after 22 hrs by micro broth dilution assay. The class given is functional, organism-based. To be noted: ATCC 12454, 22 h. In a few lines:
(§2)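 CLSI broth microdilution, run in triplicate. OD600 was read at time zero and again after 22 h at 37 °C, and percent growth inhibition was calculated from these readings. The free ligand and its Fe(III) and Ga(III) complexes were tested.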
(Dilution methods test growth across graded concentrations, often in twofold steps.)

In the next series the test system is Keratinocyte. The series is described as follows: Cytotoxicity against human epidermal keratinocytes after 24 hrs by alamar blue assay. In a few lines: (§3)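 Cytotoxicity was measured with Alamar blue. Fluorescence (ex 560/12, em 590 nm) was read at time zero and 4 h after Alamar blue addition, and IC50 values were calculated from these readings. The free ligand and its Fe(III) and Ga(III) complexes were tested.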

The next series concerns Enterococcus faecium. Description: Antimicrobial activity against vancomycin-resistant Enterococcus faecium EF379 after 22 hrs by micro broth dilution assay. The class given is functional, organism-based. The following applies: EF379, 22 h. In a few lines:
as §2

Another series concerns Staphylococcus warneri. Description: Antimicrobial activity against Staphylococcus warneri ATCC 17917 after 22 hrs by micro broth dilution assay. It is filed as functional, organism-based. To be noted: ATCC 17917, 22 h. In short, it runs like this: as §2
The nature of series [2]: Metal chelating activity assessed as V3+-compound complex formation after 1 hr by LC-HRMS analysis. In a few lines:
as §1

The subject of another series is Vero. The series is described as follows: Cytotoxicity against African green monkey Vero cells after 24 hrs by alamar blue assay. It is filed as cell-based. The following applies: chlorocebus sabaeus. In a few lines:
as §3

Another series has as its system Staphylococcus aureus. Description: Antibacterial activity against methicillin-resistant Staphylococcus aureus ATCC 33591 after 22 hrs by microbroth dilution method. It is filed as functional, organism-based. To be noted: ATCC 33591, 22 h. In short, it runs like this: as §2
A short description of series [3]: Metal chelating activity assessed as Au3+-compound complex formation after 1 hr by LC-HRMS analysis. In short, it runs like this: as §1

The results in this text go back to ChEMBL document CHEMBL4251718, “Isolation of Imaqobactin, an Amphiphilic Siderophore from the Arctic Marine Bacterium Variovorax Species RKJM285” (J Nat Prod, 2018).

Active and inactive are the calls of the source. The calls are words filed in the database; no cut-off is given here.

Usually IC50 stands for the concentration that inhibits the measured activity by half. On to `CCCCCCCCCCCC(=O)NC(CCCN(O)C=O)C(O)C(C)C(=O)N[C@@H](CO)C(=O)N[C@@H]1CCCN(O)C(=O)CC(C)OC(=O)[C@H]([C@@H](O)C(=O)O)NC(=O)[C@H]([C@@H](C)O)NC1=O` (some centres undefined), for which the result in [1], in [2] and in [3] was Active. Besides, the IC50 in the series on Proteus vulgaris stood at 14 µM; in the series on Enterococcus faecium, 11 µM; in the series on Staphylococcus warneri it was 28 µM; in the series with Staphylococcus aureus it was 35 µM. Besides, the Activity entry in the series on Keratinocyte and with Vero was “Non-Toxic” each time.
